# Only some compounds are listed: those with a hit (about 2.3% of all), similar ones and a draw of the others.
# TRPC6 inh: blocks the mouse TRPC6 cation channel; HEK293-TRPC6, membrane potential dye, ACh-evoked depolarization; hits give low values; B-score at 10 µM; 1.1% of 310,000 active;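 active = B-score under library mean minus 3 SD, initial fluorescence not abnormally high, positive integrated signal ratio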;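 also: B-score derived from integrated fluorescence ratio over the kinetic read; more negative B-score means stronger inhibition of depolarization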
# TRPC4 agonist: opens the mouse TRPC4 cation channel; HEK293 TRPC4beta/mu-opioid, Fluo4 calcium fluorescence; hits give high values; B-score at 10 µM; 0.49% of 310,000 active;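 active = B-score above 5 SD of library B-scores, and initial fluorescence ratio not above library mean plus 5 SD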;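 also: positive B-score marks a calcium rise read as TRPC4 activation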
#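 System: HEK293 cells stably co-expressing mouse TRPC4beta and mu-opioid receptor; Schedule: Fluo4 dye loading 45 min at room temperature, 110 s recording; Detection: Fluo4 fluorescence, kinetic; Evaluation: B-scored integrated calcium fluorescence ratio; Controls: buffer (low) and maximal DAMGO (high).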
# TRPC4 inh: inhibitors of mouse TRPC4 channel; Q9QUQ5; HEK293 TRPC4beta/mu-opioid, DAMGO-evoked Fluo4 calcium flux; hits give low values; B-score at 10 µM; 0.39% of 300,000 active;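 active = B-score over 3 SD under the library average, no early fluorescence shift, positive overall ratio signal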
#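 Material: HEK293 cells with stable TRPC4beta plus mu-opioid receptor expression / Probe or stimulus: DAMGO in two steps, submaximal then maximal / Compound: single concentration per test compound / Technique: kinetic Fluo4 fluorescence imaging of calcium influx / Read-out: per-well B score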
# TRPC4 potent: allosterically enhances the mouse TRPC4 cation channel | Q9QUQ5 | HEK293 TRPC4beta/mu-opioid, DAMGO EC20, Fluo-4 Ca2+ flux; hits give high values | B-score at 10 µM | 0.42% of 310,000 active | AID 2227;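 active = B-score of calcium response area above 5 SD of library B-scores, with initial fluorescence ratio within 5 SD of library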;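 also: B-score of integrated fluorescence ratio over time as area under calcium response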
# TRPC6 activator: mouse TRPC6 channel activation; 0.13% of 310,000 active; HEK293-TRPC6 membrane potential dye fluorescence; hits give high values; B-score at 10 µM; AID 2550;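 active = B-score of the integrated fluorescence ratio above library mean plus 3 SD, and starting fluorescence ratio within library mean plus 5 SD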;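 also: higher score means more depolarization so channel activation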
# TRPC4 spec 2: mouse TRPC4 off-target activity of TRPC6 inhibitors, second screen; shares compounds with TRPC6 inh; HEK293 TRPC4/MOR, membrane potential dye fluorescence; channel activated by saturating DAMGO dose; inhibition, % at 10 µM; 42% of 920 active; AID 2776;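 active = compounds whose fluorescence signal differed from control wells by over 3 SD, either direction, in both duplicate plates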
# TRPC4 spec: mouse TRPC4 off-target activity of TRPC6 inhibitors; shares compounds with TRPC6 inh; HEK293 TRPC4/mu-opioid, membrane potential fluorescence; activity change, negative = inhibition, % at 10 µM; 61% of 920 active;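 active = rise or fall in signal beyond 3 SD of buffer-only wells in both replicate plates, either sign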;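 also: integrated kinetic ratio of fluorescence range over baseline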
# HEK293 MPD ctr 2-1: parental HEK293 nonspecific activity of TRPC6 inhibitors, second screen; AID 2779; parental HEK293 membrane potential dye fluorescence; maximal acetylcholine challenge after compound addition; shares compounds with TRPC6 inh; 31% of 920 active; signal change vs control, % at 10 µM;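 active = membrane potential signal moving either way by over 3 SD of the maximum-effect control, in both duplicate plates, meaning non-specific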
# HEK293 MPD ctr-1: counter-screen for TRPC6 inhibitors: effect in parental HEK293 cells | shares compounds with TRPC6 inh | parental HEK293 membrane potential dye fluorescence | membrane potential signal change, % at 10 µM | 60% of 920 active;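 active = membrane potential signal shifting up or down by more than 3 SD of buffer-only wells, on both duplicate plates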
# HEK293 MPD ctr-2: checks TRPC6 modulator effects in parental HEK293 cells; shares compounds with TRPC6 inh; membrane potential signal change, % at 10 µM; 51% of 2,400 active; AID 488924; membrane potential dye fluorescence;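 active = membrane potential signal moves up or down beyond 5 SD from buffer-only wells, on both duplicate plates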
# HEK293 MPD ctr 2-2: parental HEK293 nonspecific activity of TRPC6 modulators, second screen; shares compounds with TRPC6 inh; membrane potential dye fluorescence; after compound, maximal acetylcholine stimulation; inhibition, % at 10 µM; 14% of 2,400 active;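 active = membrane potential signal drops by more than 5 SD from the mean control signal, in both duplicate plates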;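 also: plate controls were acetylcholine ECmax control wells for no effect and buffer only wells for full effect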
# TRPC4 ctr mod: selectivity of TRPC6 modulators against mouse TRPC4; shares compounds with TRPC6 inh; percent change from control (negative = decrease, positive = increase), % at 10 µM; HEK293 TRPC4/mu-opioid, membrane potential fluorescence; 69% of 2,400 active;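 active = membrane potential signal moved up or down beyond 5 SD of buffer control wells, in both duplicate plates, actives on both sides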;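 also: plate controls were assay buffer wells for no effect and DAMGO maximal-effect wells for full effect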
# TRPC4/MOR inh 2: second check of whether TRPC6 modulators also affect mouse TRPC4; shares compounds with TRPC6 inh; HEK293 TRPC4/mu-opioid, membrane potential dye fluorescence; stimulated with maximal-effect DAMGO; inhibition, % at 10 µM; 55% of 2,400 active; AID 488928;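 active = drop in membrane potential signal beyond 5 SD of the control wells in both duplicate plates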;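 also: TRPC4 counter screen for TRPC6 hits run under conditions tuned for TRPC6 not TRPC4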
# TRPC6 inh conf: mouse TRPC6 inhibitor confirmation. shares compounds with TRPC6 inh. HEK293-TRPC6, membrane potential dye, ACh-evoked depolarization. inhibition, % at 10 µM. 43% of 3,300 active;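 active = fluorescence ratio falls more than 5 SD below the full-stimulation control mean, in both duplicate runs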;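 also: integrated fluorescence ratio of peak minus minimum over baseline after agonist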
# TRPC6 act conf: confirmation of mouse TRPC6 activators. shares compounds with TRPC6 inh. activation, % at 10 µM. 11% of 2,800 active. AID 488961. HEK293-TRPC6 membrane potential dye fluorescence, FDSS;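 active = ratio signal rise beyond 5 SD above unstimulated control wells' mean, seen in both duplicate runs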;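 also: plate controls were buffer EC0 wells for no effect and acetylcholine ECmax response for full effect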
# The depositor's hits bear a star; i = inactive; . = no result shown; + = active, no number.
SMILES,TRPC6 inh,TRPC4 agonist,TRPC4 inh,TRPC4 potent,TRPC6 activator,HEK293 MPD ctr-2,HEK293 MPD ctr 2-2,TRPC4 ctr mod,TRPC4/MOR inh 2,TRPC6 inh conf,TRPC6 act conf,others
CN1CCN(c2ccc(S(C)(=O)=O)cc2[N+](=O)[O-])CC1,i,i,i,i,i,.,.,.,.,.,.,
CCC[N+]12CCC(CC1)C(=C(c1ccccc1)c1ccccc1)C2,-5.8*,i,i,i,i,i,i,14%*,i,64%*,.,
O=C1NC(=O)N(Cc2ccc(F)cc2)C(=O)/C1=C\c1ccc([N+](=O)[O-])s1,i,i,i,i,i,.,.,.,.,.,.,
N#CC(C#N)=C(C#N)c1ccc(Nc2ccccc2)cc1,-8.5*,i,i,i,i,.,.,.,.,i,i,TRPC4 spec 2=i;TRPC4 spec=-10%*;HEK293 MPD ctr 2-1=i;HEK293 MPD ctr-1=i
NC(=O)CN1CC(c2ccccc2)CC1=O (stereo not given),i,i,i,i,i,.,.,.,.,.,.,
N[C@@H](Cc1c[nH]c2ccccc12)c1nnc(SCc2ccc(Cl)cc2)o1,i,i,i,i,i,.,.,.,.,.,.,
CC(=O)OC1N=C(c2ccc(Cl)cc2)c2cc(Br)ccc2NC1=O (stereo not given),i,i,i,i,i,.,.,.,.,.,.,
CNc1ccc2nc3ccccc3[n+](C)c2c1,-12*,i,i,i,i,-84%*,162%*,-48%*,52%*,86%*,i,
CC(C)[N+](C)(CCC(C(N)=O)(c1ccccc1)c1ccccc1)C(C)C,-6.6*,i,i,i,i,i,101%*,i,i,88%*,i,
CCC(C)/C=C(C)/C=C/C1=CC2=C(Cl)C(=O)C(C)(OC(C)=O)C(=O)C2=CO1 (stereo not given),-6.5*,i,i,i,i,-84%*,69%*,-22%*,93%*,88%*,i,
CC(Cc1ccccc1Sc1ccc(O)cc1)N(C)C (stereo not given),-6.6*,i,i,i,i,.,.,.,.,i,i,TRPC4 spec 2=41%*;TRPC4 spec=43%*;HEK293 MPD ctr 2-1=i;HEK293 MPD ctr-1=4.2%*
Cc1nc2c(C(=O)N3CCC4(CC3)OCCO4)cnn2c(C)c1Cc1cccc(Cl)c1,-5.2*,i,i,i,i,i,i,i,i,45%*,.,
CC1OC(NCCc2ccccc2)C(O)C(O)C1O (stereo not given),i,i,i,i,i,.,.,.,.,.,.,
CCn1ccnc1CN1CCCC(C(=O)c2cccc(C(F)(F)F)c2)C1 (stereo not given),-5.1*,i,i,i,i,i,i,8.0%*,65%*,62%*,.,
CCn1ccnc1CN1CCCC(C(=O)c2ccc(SC)cc2)C1 (stereo not given),-5*,i,i,i,i,i,i,15%*,i,54%*,.,

# High-throughput results as filed in PubChem BioAssay.
